In article PMC2900633 (Bioorganic & medicinal chemistry, 2008):

Legend:
[1] = system: Jurkat, PC3 and LNCaP cells; assay: MTT assay, statements over all three cell lines; assay type: cell-based
LNCaP cells = assay: MTT assay, LNCaP cells; assay type: cell-based; settings: 24 h, ±10 μM
PC3 cells = assay: Endogenous PS exposure, Annexin V-FITC flow cytometry; assay type: cell-based; settings: scramblase 100 μM, 37°C, 2 hours, background value 2 %
Summary of the method: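 PC3 cells were grown in Ham's F-12K with 10% FBS at 37°C, 5% CO2. At 90% confluency they were PBS-washed, trypsinised and resuspended in TES buffer at 1 × 10^5 cells/mL. Test compound (100 μM, from DMSO stock) was added for 2 h at 37°C. Cells were then stained in binding buffer with Annexin V-FITC plus 7AAD (500 ng/mL) for 15 min at 37°C. Flow cytometry excluded 7AAD-positive cells. Three independent experiments were run.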

erythrocytes = settings: raised from 1 %, previous work, ref 8f; cited from earlier work

Compound	LD50 (effect on mitochondrial reductase activity) [1]	LD50, LNCaP cells (LNCaP cells)	fraction of Annexin-stained cells (PC3 cells)	fraction of Annexin-stained cells, erythrocytes (erythrocytes)
Cc1ccc(S(=O)(=O)NCCN(CCNC(=O)[C@H](N)Cc2ccccc2)CCNS(=O)(=O)c2ccc(C)cc2)cc1.Cl [scramblase 15]	> 15 µM	40 µM	–	–
Cc1ccc(S(=O)(=O)NCCN(CCNCc2ccccc2)CCNS(=O)(=O)c2ccc(C)cc2)cc1 [scramblase 16]	> 15 µM	40 µM	–	–
Cc1ccc(S(=O)(=O)NCCN(CCNC(=O)Nc2ccc(C(F)(F)F)cc2)CCNS(=O)(=O)c2ccc(C)cc2)cc1 [scramblase 5]	–	–	10%	–
Cc1ccc(S(=O)(=O)NCCN(CCNC(=O)Nc2ccc([N+](=O)[O-])cc2)CCNS(=O)(=O)c2ccc(C)cc2)cc1 [scramblase 2]	–	–	< 5%	34%
Cc1ccc(S(=O)(=O)NCCN(CCNC(=O)Nc2ccc(C(C)C)cc2)CCNS(=O)(=O)c2ccc(C)cc2)cc1 [scramblase 9]	–	–	< 5%	–
Cc1ccc(S(=O)(=O)NCCN(CCNC(=S)Nc2ccc(Cl)cc2)CCNS(=O)(=O)c2ccc(C)cc2)cc1 [scramblase 14]	> 15 µM	15 µM	–	–
